# Test results published in ChEMBL document CHEMBL3102812 (J Med Chem, 2013).
# The source made the active and inactive calls. The calls are words filed in the database; no cut-off is given here.
# Test system: Mus musculus
# Experiment: Toxicity in Swiss mouse at 20 mg/kg, po
# Settings: in vivo
row,SMILES,Activity
1,CS(=O)(=O)c1ccc(N2CCN(C(=O)C(c3ccc(Cl)cc3)c3cccnc3)CC2)cc1 (stereo unspecified),Non-toxic
2,O=C(C(c1ccc(Cl)cc1)c1cccnc1)N1CCN(c2ccc(C(F)(F)F)cn2)CC1 (stereo unspecified),Non-toxic
3,O=C(C(c1ccc(Cl)cc1)c1cccnc1)N1CCN(c2ccc(C(F)(F)F)nc2)CC1 (stereo unspecified),Non-toxic
4,CS(=O)(=O)c1ccc(N2CCN(C(=O)C(c3ccc(C#N)cc3)c3cccnc3)CC2)cc1 (stereo unspecified),Non-toxic
5,CS(=O)(=O)c1ccc(N2CCC(N(c3ccc(C#N)cc3)c3cccnc3)CC2)cc1,Non-toxic
6,N#Cc1ccc(C(c2cccnc2)N2CCC(NC(=O)c3ccccc3)CC2)cc1 (stereo unspecified),Non-toxic
7,N#Cc1cccc(N2CCC(NC(c3cccnc3)c3ccc(Cl)cc3F)CC2)c1 (stereo unspecified),Non-toxic

# Test system: Trypanosoma cruzi
# Experiment: Antitrypanosomal activity against Trypanosoma cruzi Tulahuen 6 infected in Swiss mouse assessed as reduction in blood parasitemia at 20 mg/kg, po qd administered on day 8 post-infection for 10 days by microscopic analysis
# Type: functional, organism-based
# Set-up: dose 20 mg/kg
# Settings: not given
# Method in brief: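 Infected Swiss mice dosed orally at 20 mg/kg once daily for up to 10 days starting day 8 pi; blood parasitemia followed by microscopy throughout dosing, scored as cleared or not during the dosing period.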
row,SMILES,Activity
1,N#Cc1ccc(C(c2cccnc2)N2CCC(NC(=O)c3ccccc3)CC2)cc1 (stereo unspecified),inactive
2,N#Cc1cccc(N2CCC(NC(c3cccnc3)c3ccc(Cl)cc3F)CC2)c1 (stereo unspecified),inactive

# Test system: not listed separately
# Experiment: Kinetic aqueous solubility of the compound in phosphate buffer at pH 6.5 by nephelometric analysis
# Settings: not given
row,SMILES,solubility kinetic
1,CS(=O)(=O)c1ccc(N2CCN(C(=O)C(c3ccc(Cl)cc3)c3cccnc3)CC2)cc1 (stereo unspecified),6.3 µg/mL
2,O=C(C(c1ccc(Cl)cc1)c1cccnc1)N1CCN(c2ccc(C(F)(F)F)cn2)CC1 (stereo unspecified),3.1 µg/mL
3,O=C(C(c1ccc(Cl)cc1)c1cccnc1)N1CCN(c2ccc(C(F)(F)F)nc2)CC1 (stereo unspecified),6.3 µg/mL
4,CS(=O)(=O)c1ccc(N2CCN(C(=O)C(c3ccc(C#N)cc3)c3cccnc3)CC2)cc1 (stereo unspecified),3.1 µg/mL
5,CS(=O)(=O)c1ccc(N2CCC(N(c3ccc(C#N)cc3)c3cccnc3)CC2)cc1,< 1.6 µg/mL

# Test system: not listed separately
# Experiment: Kinetic aqueous solubility of the compound in phosphate buffer at pH 2 by nephelometric analysis
# Settings: buffer
row,SMILES,Kinetic solubility
1,O=C(C(c1ccc(Cl)cc1)c1cccnc1)N1CCN(c2ccc(C(F)(F)F)cn2)CC1 (stereo unspecified),25 µg/mL

# Same assay, conditions: phosphate buffer
row,SMILES,solubility kinetic
1,CS(=O)(=O)c1ccc(N2CCN(C(=O)C(c3ccc(Cl)cc3)c3cccnc3)CC2)cc1 (stereo unspecified),> 100 µg/mL
2,O=C(C(c1ccc(Cl)cc1)c1cccnc1)N1CCN(c2ccc(C(F)(F)F)nc2)CC1 (stereo unspecified),50 µg/mL
3,CS(=O)(=O)c1ccc(N2CCN(C(=O)C(c3ccc(C#N)cc3)c3cccnc3)CC2)cc1 (stereo unspecified),25 µg/mL
4,CS(=O)(=O)c1ccc(N2CCC(N(c3ccc(C#N)cc3)c3cccnc3)CC2)cc1,25 µg/mL

# Test system: not listed separately
# Experiment: Partition coefficient, log D of the compound at pH 7.4 by chromatographic method
# Settings: octanol/water
row,SMILES,chromatographic logD
1,CS(=O)(=O)c1ccc(N2CCN(C(=O)C(c3ccc(Cl)cc3)c3cccnc3)CC2)cc1 (stereo unspecified),3
2,O=C(C(c1ccc(Cl)cc1)c1cccnc1)N1CCN(c2ccc(C(F)(F)F)cn2)CC1 (stereo unspecified),4.2
3,O=C(C(c1ccc(Cl)cc1)c1cccnc1)N1CCN(c2ccc(C(F)(F)F)nc2)CC1 (stereo unspecified),3.7
4,CS(=O)(=O)c1ccc(N2CCN(C(=O)C(c3ccc(C#N)cc3)c3cccnc3)CC2)cc1 (stereo unspecified),2.4
5,CS(=O)(=O)c1ccc(N2CCC(N(c3ccc(C#N)cc3)c3cccnc3)CC2)cc1,3

# Biological target: Cytochrome P450 3A4 (Homo sapiens, UniProt P08684)
# Sequence (P08684 whole entry): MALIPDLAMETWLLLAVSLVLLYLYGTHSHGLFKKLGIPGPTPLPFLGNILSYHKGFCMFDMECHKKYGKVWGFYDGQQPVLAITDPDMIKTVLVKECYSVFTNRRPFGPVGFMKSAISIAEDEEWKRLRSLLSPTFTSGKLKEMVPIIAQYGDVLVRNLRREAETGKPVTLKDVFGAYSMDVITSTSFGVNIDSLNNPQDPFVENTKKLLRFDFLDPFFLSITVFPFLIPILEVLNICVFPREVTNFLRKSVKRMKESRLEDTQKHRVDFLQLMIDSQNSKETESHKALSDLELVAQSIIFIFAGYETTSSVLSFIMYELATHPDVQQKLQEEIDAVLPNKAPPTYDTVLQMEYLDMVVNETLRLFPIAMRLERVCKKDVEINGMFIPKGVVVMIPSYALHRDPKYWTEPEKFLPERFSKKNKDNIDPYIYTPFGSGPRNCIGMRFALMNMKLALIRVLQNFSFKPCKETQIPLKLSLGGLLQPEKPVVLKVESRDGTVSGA
# Experiment: Inhibition of CYP3A4 in human liver microsomes assessed as 6beta-hydroxylation of testosterone
# Settings: not given
row,SMILES,IC50
1,CS(=O)(=O)c1ccc(N2CCN(C(=O)C(c3ccc(Cl)cc3)c3cccnc3)CC2)cc1 (stereo unspecified),4 µM
2,O=C(C(c1ccc(Cl)cc1)c1cccnc1)N1CCN(c2ccc(C(F)(F)F)cn2)CC1 (stereo unspecified),7 µM
3,O=C(C(c1ccc(Cl)cc1)c1cccnc1)N1CCN(c2ccc(C(F)(F)F)nc2)CC1 (stereo unspecified),> 20 µM
4,CS(=O)(=O)c1ccc(N2CCN(C(=O)C(c3ccc(C#N)cc3)c3cccnc3)CC2)cc1 (stereo unspecified),> 20 µM
5,CS(=O)(=O)c1ccc(N2CCC(N(c3ccc(C#N)cc3)c3cccnc3)CC2)cc1,12 µM

# Test system: Trypanosoma cruzi
# Experiment: Antitrypanosomal activity against Trypanosoma cruzi Tulahuen 6 amastigotes infected in rat L6 cells after 96 hrs by colorimetric method
# Type: functional, organism-based
# Settings: Tulahuen 6, L6, 96 h
row,SMILES,IC50
1,CS(=O)(=O)c1ccc(N2CCN(C(=O)C(c3ccc(Cl)cc3)c3cccnc3)CC2)cc1 (stereo unspecified),0.002 µM
2,O=C(C(c1ccc(Cl)cc1)c1cccnc1)N1CCN(c2ccc(C(F)(F)F)cn2)CC1 (stereo unspecified),0.012 µM
3,O=C(C(c1ccc(Cl)cc1)c1cccnc1)N1CCN(c2ccc(C(F)(F)F)nc2)CC1 (stereo unspecified),0.008 µM
4,CS(=O)(=O)c1ccc(N2CCN(C(=O)C(c3ccc(C#N)cc3)c3cccnc3)CC2)cc1 (stereo unspecified),0.024 µM
5,CS(=O)(=O)c1ccc(N2CCC(N(c3ccc(C#N)cc3)c3cccnc3)CC2)cc1,0.002 µM
6,N#Cc1ccc(C(c2cccnc2)N2CCC(NC(=O)c3ccccc3)CC2)cc1 (stereo unspecified),0.024 µM
7,N#Cc1cccc(N2CCC(NC(c3cccnc3)c3ccc(Cl)cc3F)CC2)c1 (stereo unspecified),0.013 µM
